# Measured values gathered from unrelated publications.
# Protocols differ between the studies behind these lines.
# Target: Inhibitor of nuclear factor kappa-B kinase subunit beta (IKBKB, Homo sapiens, UniProt O14920)
# One construct used (O14920 1-756): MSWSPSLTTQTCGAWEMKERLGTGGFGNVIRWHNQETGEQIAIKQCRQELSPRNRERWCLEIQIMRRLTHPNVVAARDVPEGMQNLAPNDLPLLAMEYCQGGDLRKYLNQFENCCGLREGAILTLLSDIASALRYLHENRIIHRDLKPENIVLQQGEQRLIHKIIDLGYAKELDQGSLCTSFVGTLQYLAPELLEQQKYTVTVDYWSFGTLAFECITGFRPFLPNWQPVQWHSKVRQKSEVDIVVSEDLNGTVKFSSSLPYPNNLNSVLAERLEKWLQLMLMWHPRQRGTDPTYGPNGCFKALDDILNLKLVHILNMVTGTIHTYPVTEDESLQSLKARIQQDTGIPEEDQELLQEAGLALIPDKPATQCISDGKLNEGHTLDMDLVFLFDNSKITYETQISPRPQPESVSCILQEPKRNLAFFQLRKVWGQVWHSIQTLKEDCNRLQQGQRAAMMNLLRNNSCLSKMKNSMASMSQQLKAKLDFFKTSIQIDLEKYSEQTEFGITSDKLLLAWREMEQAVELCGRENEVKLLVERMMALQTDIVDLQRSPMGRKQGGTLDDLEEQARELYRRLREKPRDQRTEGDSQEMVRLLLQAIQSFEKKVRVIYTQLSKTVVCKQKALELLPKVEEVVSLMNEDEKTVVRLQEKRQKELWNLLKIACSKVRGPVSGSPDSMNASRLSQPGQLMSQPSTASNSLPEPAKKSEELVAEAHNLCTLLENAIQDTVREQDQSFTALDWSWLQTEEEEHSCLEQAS
SMILES,observed,method,concentration,remaining binding [%]
O=C(c1ccc(Nc2nccc(-c3cc4ccccc4s3)n2)cc1)N1CCC(N2CCCC2)CC1,binding,competition with immobilised ligand,1 µM,0.1
Cc1cnn2ncc(-c3ccnc(N(C)C)n3)c2c1,binding,competition with immobilised ligand,1 µM,53
COc1cnc(Nc2cccc(S(N)(=O)=O)c2)nc1N1CCN(c2ccccc2)CC1,binding,competition with immobilised ligand,1 µM,94
CSc1cccnc1N1CCN(Cc2nc3ccccc3[nH]2)CC1,cell-free assay,competition with immobilised ligand,1 µM,86
O=C(Nc1c[nH]nc1C(=O)NC1CCNCC1)c1cc(F)cc(F)c1,binding,competition with immobilised ligand,1 µM,100
CC(C)(C)c1ccc(-c2nc(CBr)nn2-c2cccc(O)c2)cc1,cell-free assay,competition with immobilised ligand,10 µM,70
O=C(c1ccc(Nc2ncc(Cl)c(-c3ccc(Cl)s3)n2)cc1)N1CCC(N2CCCC2)CC1,binding,competition with immobilised ligand,1 µM,0.6
CN(c1nccc(-c2cnn3ncccc23)n1)C1CC1,binding,,1 µM,100
N#Cc1ccccc1CSc1nnc2c(n1)[nH]c1ccccc12,binding,competition with immobilised ligand,10 µM,100
CNC(=O)Nc1ccc2c(c1)CC[C@@]21OC(=O)N(CC(=O)N(Cc2ccc(F)cc2)[C@@H](C)C(F)(F)F)C1=O,cell-free assay,competition with immobilised ligand,1 µM,83
N[C@@H]1CCN(c2nccc(-c3cnn4ncccc34)n2)C1,binding,competition with immobilised ligand,1 µM,100
CCCOc1ccc([C@@H]2[C@@H](C(=O)O)[C@H](c3ccc4c(c3)OCO4)CN2CC(=O)Nc2c(CC)cccc2CC)cc1,cell-free assay,competition with immobilised ligand,1 µM,94
COc1ncc2cc3ccccc3nc2c1C#N,cell-free assay,competition with immobilised ligand,5 µM,96
O=C(NCCCN1CCOCC1)c1ccc(Nc2nccc(-c3cc4ccccc4s3)n2)cc1,binding,competition with immobilised ligand,1 µM,5.1
C[C@@H]1CN(c2ccc3ncc(-c4ccc5[nH]nc(C6CC6)c5c4)n3n2)C[C@H](C)O1,binding,competition with immobilised ligand,50 nM,88
Cc1c(NC(=O)c2cc(C(N)=O)nc3cc(F)ccc23)c(C(F)(F)F)nn1Cc1ccc(C(C)(C)C)cc1,cell-free assay,competition with immobilised ligand,1 µM,100
Nc1ncc2c(n1)-c1c([nH]c3ccc(C#CC4CC4)cc13)CCCC2,binding,competition with immobilised ligand,1 µM,100
CC(=O)N1CCC(c2ccc(C(=O)NC3=NCCN3)cc2C(F)(F)F)CC1,cell-free assay,competition with immobilised ligand,1 µM,85
C[C@@H]1CCN(c2nccc(-c3cnn4ncccc34)n2)C1,binding,competition with immobilised ligand,1 µM,77
CS(=O)(=O)c1cc(C2(NC(=O)c3cncc4c3cnn4-c3ccc(F)cc3)CC2)ccn1,cell-free assay,competition with immobilised ligand,1 µM,100
COc1ccnn2ncc(-c3ccnc(N(C)C)n3)c12,binding,competition with immobilised ligand,1 µM,98
CCCCN(CCCC)C(=O)CN1C[C@H](c2cc(OC)c3c(c2)OCO3)[C@@H](C(=O)O)[C@@H]1CC(C)(C)CCC,cell-free assay,competition with immobilised ligand,1 µM,81.5
F[C@@H]1CCN(c2nccc(-c3cnn4ncccc34)n2)C1,binding,competition with immobilised ligand,1 µM,100
FC(F)(F)Oc1cccc(-c2cnc3ccc(-c4ccncc4)nn23)c1,cell-free assay,competition with immobilised ligand,5 µM,56
CN(C)c1ncc(F)c(-c2cnn3ncccc23)n1,binding,competition with immobilised ligand,1 µM,80
CCN1CCN(Cc2ccc(C(=O)Nc3ccc(C)c(Oc4ccc5c(c4)CC(=O)N5)c3)cc2C(F)(F)F)CC1,binding,competition with immobilised ligand,1 µM,100
